ChEMBL document CHEMBL3259701, “Siderophore receptor-mediated uptake of lactivicin analogues in gram-negative bacteria” (J Med Chem, 2014)
Values after ≈ are worked out from the molar mass of the structure shown.

Assays:
Escherichia coli [1] = assay: Antibacterial activity against Escherichia coli DH5alpha expressing beta-lactamase NDM-1 by CLSI broth microdilution method; assay type: functional; details: DH5[alpha]
Escherichia coli [2] = assay: Antibacterial activity against Escherichia coli DH5alpha expressing beta-lactamase SHV-5 by CLSI broth microdilution method; assay type: functional; details: DH5[alpha]
Escherichia coli [3] = assay: Antibacterial activity against Escherichia coli DH5alpha harboring pUCP26 empty vector by CLSI broth microdilution method; assay type: functional; details: DH5[alpha]
Escherichia coli [4] = assay: Antibacterial activity against Escherichia coli DH5alpha expressing beta-lactamase OXA-24/40 by CLSI broth microdilution method; assay type: functional; details: DH5[alpha]
Escherichia coli [5] = assay: Antibacterial activity against Escherichia coli DH5alpha expressing beta-lactamase OXA-58 by CLSI broth microdilution method; assay type: functional; details: DH5[alpha]
Escherichia coli [6] = assay: Antibacterial activity against Escherichia coli DH5alpha expressing beta-lactamase TEM-1 by CLSI broth microdilution method; assay type: functional; details: DH5[alpha]
Escherichia coli [7] = assay: Antibacterial activity against Escherichia coli DH5alpha expressing beta-lactamase KPC-3 by CLSI broth microdilution method; assay type: functional; details: DH5[alpha]
Escherichia coli [8] = assay: Antibacterial activity against Escherichia coli DH5alpha expressing beta-lactamase CTX-M-15 by CLSI broth microdilution method; assay type: functional; details: DH5[alpha]
Escherichia coli [9] = assay: Antibacterial activity against Escherichia coli DH5alpha expressing beta-lactamase TEM-24 by CLSI broth microdilution method; assay type: functional; details: DH5[alpha]
Escherichia coli [10] = assay: Antibacterial activity against Escherichia coli DH5alpha expressing beta-lactamase VIM-2 by CLSI broth microdilution method; assay type: functional; details: DH5[alpha]
Escherichia coli [11] = assay: Antibacterial activity against Escherichia coli DH5alpha expressing beta-lactamase SHV-12 by CLSI broth microdilution method; assay type: functional; details: DH5[alpha]
Escherichia coli [12] = assay: Antibacterial activity against Escherichia coli DH5alpha by CLSI broth microdilution method; assay type: functional; details: DH5[alpha]
Acinetobacter baumannii = assay: Antibacterial activity against Acinetobacter baumannii AB-3167 by CLSI broth microdilution method; assay type: functional
Escherichia coli [13] = assay: Ratio of MIC for Escherichia coli DH5alpha expressing beta-lactamase OXA-24/40 to MIC for Escherichia coli DH5alpha harboring pUCP26 empty vector; assay type: functional, DH5[alpha]
In short: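 Isogenic E. coli panel in which each strain was engineered to express a single common β-lactamase. MIC for the OXA-24/40 strain was divided by the MIC for the empty-vector control strain. MICs were obtained by CLSI broth microdilution.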

Pseudomonas aeruginosa [14] = assay: Antibacterial activity against Pseudomonas aeruginosa 1091-05 by CLSI broth microdilution method; assay type: functional
[15] = Displacement of fluorescent Bocillin FL from Pseudomonas aeruginosa PBP2
[16] = Displacement of fluorescent Bocillin FL from Pseudomonas aeruginosa PBP3
Klebsiella pneumoniae = assay: Antibacterial activity against Klebsiella pneumoniae KP-3700 by CLSI broth microdilution method; assay type: functional
[17] = molecular target: Penicillin-binding protein 1A (Pseudomonas aeruginosa PAO1, UniProt Q07806); assay: Displacement of fluorescent Bocillin FL from N-terminal His tagged Pseudomonas aeruginosa PAO1 PBP1a (residues 36 to 822) expressed in Escherichia coli BL21 (Gold cells)
Pseudomonas aeruginosa [18] = assay: Antibacterial activity against Pseudomonas aeruginosa PAO1 by CLSI broth microdilution method; assay type: functional
[19] = Displacement of fluorescent Bocillin FL from Pseudomonas aeruginosa PBP1b
Escherichia coli [20] = assay: Antibacterial activity against Escherichia coli EC-28 by CLSI broth microdilution method; assay type: functional

Chain of Penicillin-binding protein 1A (Q07806 whole entry, the tested form may be a part): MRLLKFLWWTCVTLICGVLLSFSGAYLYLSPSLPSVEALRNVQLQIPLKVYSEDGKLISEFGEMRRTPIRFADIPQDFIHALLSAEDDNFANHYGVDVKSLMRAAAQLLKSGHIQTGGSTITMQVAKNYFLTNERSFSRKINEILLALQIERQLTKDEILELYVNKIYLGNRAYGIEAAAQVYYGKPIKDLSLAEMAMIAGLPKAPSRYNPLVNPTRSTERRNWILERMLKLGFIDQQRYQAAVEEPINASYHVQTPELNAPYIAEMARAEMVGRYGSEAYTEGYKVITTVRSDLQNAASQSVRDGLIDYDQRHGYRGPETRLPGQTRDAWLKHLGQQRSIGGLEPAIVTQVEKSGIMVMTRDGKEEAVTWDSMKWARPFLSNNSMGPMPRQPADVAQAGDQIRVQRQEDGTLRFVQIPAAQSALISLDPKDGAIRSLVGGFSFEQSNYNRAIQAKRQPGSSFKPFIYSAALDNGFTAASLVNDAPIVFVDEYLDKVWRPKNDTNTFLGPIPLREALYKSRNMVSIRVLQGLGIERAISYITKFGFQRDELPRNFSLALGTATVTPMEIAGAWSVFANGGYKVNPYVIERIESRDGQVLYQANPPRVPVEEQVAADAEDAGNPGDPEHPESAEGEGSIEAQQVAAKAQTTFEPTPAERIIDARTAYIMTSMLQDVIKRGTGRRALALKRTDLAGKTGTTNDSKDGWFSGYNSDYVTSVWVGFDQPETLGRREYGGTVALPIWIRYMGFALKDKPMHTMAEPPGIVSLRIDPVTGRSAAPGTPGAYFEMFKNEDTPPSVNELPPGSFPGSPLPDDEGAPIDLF

Row | SMILES | MIC (Escherichia coli [1]) [µg/mL] | MIC (Escherichia coli [2]) [µg/mL] | MIC (Escherichia coli [3]) [µg/mL] | MIC (Escherichia coli [4]) [µg/mL] | MIC (Escherichia coli [5]) [µg/mL] | MIC (Escherichia coli [6]) [µg/mL] | MIC (Escherichia coli [7]) [µg/mL] | MIC (Escherichia coli [8]) [µg/mL] | MIC (Escherichia coli [9]) [µg/mL] | MIC (Escherichia coli [10]) [µg/mL] | MIC (Escherichia coli [11]) [µg/mL] | MIC (Acinetobacter baumannii) [µg/mL] | MIC (Pseudomonas aeruginosa [14]) [µg/mL] | IC50 [15] [nM] | IC50 [16] [nM] | MIC (Klebsiella pneumoniae) [µg/mL] | IC50 [17] [nM] | MIC (Pseudomonas aeruginosa [18]) [µg/mL] | IC50 [19] [nM] | MIC (Escherichia coli [20]) [µg/mL] | also measured
1 | CC1(C)[C@H](NC(=O)/C(=N\OCc2cc(=O)c(O)cn2O)c2csc(N)n2)C(=O)N1OS(=O)(=O)O | 0.06 (≈ 0.116 µM) | > 64 | 0.125 (≈ 0.241 µM) | 0.125 (≈ 0.241 µM) | 0.125 (≈ 0.241 µM) | 0.03 (≈ 0.0579 µM) | 0.125 (≈ 0.241 µM) | 1 (≈ 1.93 µM) | > 64 | 0.03 (≈ 0.0579 µM) | > 64 |  |  |  |  |  |  |  |  |  | MIC (Escherichia coli [12]): 0.125 µg/mL (≈ 0.241 µM)
2 | CC(C)(O/N=C(\C(=O)N[C@H]1CON(C2(C(=O)O)CCC(=O)O2)C1=O)c1csc(N)n1)C(=O)O (some centres undefined) | 0.5 (≈ 1.03 µM) | 0.5 (≈ 1.03 µM) | 0.25 (≈ 0.515 µM) | 1 (≈ 2.06 µM) | 0.25 (≈ 0.515 µM) | 0.25 (≈ 0.515 µM) | 0.5 (≈ 1.03 µM) | 0.5 (≈ 1.03 µM) | 0.5 (≈ 1.03 µM) | 0.25 (≈ 0.515 µM) | 0.25 (≈ 0.515 µM) | 32 (≈ 65.9 µM) | 32 (≈ 65.9 µM) | 33300 | 92 | 4 (≈ 8.24 µM) | 46 | 32 (≈ 65.9 µM) | 1230 |  | Ratio (Escherichia coli [13]): 4; MIC (Escherichia coli [12]): 0.25 µg/mL (≈ 0.515 µM)
3 | Nc1nc(/C(=N/OCc2cc(=O)c(O)cn2O)C(=O)N[C@H]2CON(C3(C(=O)O)CCC(=O)O3)C2=O)cs1 (some centres undefined) | 1 (≈ 1.86 µM) | 32 (≈ 59.4 µM) | 0.5 (≈ 0.929 µM) | 1 (≈ 1.86 µM) | 1 (≈ 1.86 µM) | 1 (≈ 1.86 µM) | 1 (≈ 1.86 µM) | 4 (≈ 7.43 µM) | 4 (≈ 7.43 µM) | 0.5 (≈ 0.929 µM) | 16 (≈ 29.7 µM) | 0.5 (≈ 0.929 µM) | 4 (≈ 7.43 µM) | 22200 | 140 | 32 (≈ 59.4 µM) | 46 | 8 (≈ 14.9 µM) | 2460 | 2 (≈ 3.71 µM) | MIC (Escherichia coli [12]): 1 µg/mL (≈ 1.86 µM)
4 | CC(C)(O/N=C(\C(=O)N[C@H]1CON(C2(C(=O)O)C[C@@H](NC(=O)OCc3ccccc3)C(=O)O2)C1=O)c1csc(N)n1)C(=O)O (some centres undefined) |  |  |  |  |  |  |  |  |  |  |  | > 64 | > 64 | 47100 |  | > 64 | 110 | > 64 | 2440 | > 64 | 
5 | CC(C)(O/N=C(\C(=O)N[C@H]1CON(C2(C(=O)O)C[C@H](NC(=O)OCc3ccccc3)C(=O)O2)C1=O)c1csc(N)n1)C(=O)O (some centres undefined) |  |  |  |  |  |  |  |  |  |  |  | > 64 | > 64 | 33300 |  | > 64 | 65 | > 64 | 1740 | > 64 | 
6 | CC(C)(O/N=C(\C(=O)N[C@H]1CON(C2(C(=O)O)C[C@@H](NC(=O)c3cc(=O)c(O)cn3O)C(=O)O2)C1=O)c1csc(N)n1)C(=O)O (some centres undefined) |  |  |  |  |  |  |  |  |  |  |  | 0.5 (≈ 0.765 µM) | 2 (≈ 3.06 µM) | 6410 | 65 | 16 (≈ 24.5 µM) | 46 | 16 (≈ 24.5 µM) | 820 | 1 (≈ 1.53 µM) | 
7 | CC(C)(O/N=C(\C(=O)N[C@H]1CON(C2(C(=O)O)C[C@H](NC(=O)c3cc(=O)c(O)cn3O)C(=O)O2)C1=O)c1csc(N)n1)C(=O)O (some centres undefined) |  |  |  |  |  |  |  |  |  |  |  | 0.5 (≈ 0.765 µM) | 64 (≈ 97.9 µM) | 3700 | 92 | 8 (≈ 12.2 µM) | 46 | 2 (≈ 3.06 µM) | 820 | 1 (≈ 1.53 µM) | 
8 | CC[C@H](O)Cn1c(-c2cc(=O)c(O)c[nH]2)nn(S(=O)(=O)[N-]C(=O)N2C[C@H](NC(=O)/C(=N\OC(C)(C)C(=O)[O-])c3csc(N)n3)C2=O)c1=O.[Na+].[Na+] | 0.03 | 0.5 | 0.125 | 0.25 | 0.125 | 0.03 | 0.06 | 0.25 | 0.125 | 0.015 | 0.25 |  |  |  |  |  |  |  |  |  | MIC (Escherichia coli [12]): 0.125 µg/mL
9 | CC1(C)S[C@@H]2[C@H](NC(=O)[C@H](N)c3ccccc3)C(=O)N2[C@H]1C(=O)O [AMPICILLIN] | > 64 | > 64 |  | 32 (≈ 91.6 µM) | > 64 | > 64 | 64 (≈ 183 µM) | > 64 | > 64 | > 64 | > 64 |  |  |  |  |  |  |  |  |  | 
10 | C[C@H]1[C@H](NC(=O)/C(=N\OC(C)(C)C(=O)O)c2csc(N)n2)C(=O)N1S(=O)(=O)O [AZTREONAM] |  |  |  |  |  |  |  |  |  |  |  |  |  | > 300000 | 8 |  | 3340 |  | 2870 |  | 
